Reference: ChEMBL document CHEMBL3616466, “Pyrazolo[3,4-h]quinolines promising photosensitizing agents in the treatment of cancer” (Eur J Med Chem, 2015)
Calls of active or inactive are those of the source. No cut-off for these calls is given here.

Assays:
[1] = system: Jurkat; test: Photocytotoxicity against human Jurkat cells assessed as growth inhibition at 2.5 J/cm'2 irradiation for 30 mins followed by drug treated for 72 hrs by MTT assay; format: functional; conditions: light or radiation study
Method in brief: (§1)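 Cells seeded at 5 × 10³ per well and pre-incubated 24 h. Drug dilutions in HBSS (pH 7.2, from DMSO stock) added for 30 min at 37 °C, then UV-A irradiation at the stated dose. Drug solution then replaced with culture medium and plates incubated 72 h. Viability by MTT; GI50 from concentration series.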

[2] = system: Jurkat; test: Photocytotoxicity against human Jurkat cells assessed as growth inhibition at 1.25 J/cm'2 irradiation for 30 mins followed by drug treated for 72 hrs by MTT assay; format: functional; conditions: light or radiation study; method in brief: as §1
[3] = system: HL-60; test: Photocytotoxicity against human HL60 cells assessed as growth inhibition at 2.5 J/cm'2 irradiation for 30 mins followed by drug treated for 72 hrs by MTT assay; format: functional; conditions: HL-60, light or radiation study; method in brief: as §1
[4] = system: HL-60; test: Photocytotoxicity against human HL60 cells assessed as growth inhibition at 1.25 J/cm'2 irradiation for 30 mins followed by drug treated for 72 hrs by MTT assay; format: functional; conditions: HL-60, light or radiation study; method in brief: as §1
[5] = system: MCF7; test: Photocytotoxicity against human MCF7 cells assessed as growth inhibition at 3.75 J/cm'2 irradiation for 30 mins followed by drug treated for 72 hrs by MTT assay; format: functional; conditions: MCF7, light or radiation study; method in brief: as §1
[6] = system: MCF7; test: Photocytotoxicity against human MCF7 cells assessed as growth inhibition at 2.5 J/cm'2 irradiation for 30 mins followed by drug treated for 72 hrs by MTT assay; format: functional; conditions: MCF7, light or radiation study; method in brief: as §1
[7] = system: A549; test: Photocytotoxicity against human A549 cells assessed as growth inhibition at 3.75 J/cm'2 irradiation for 30 mins followed by drug treated for 72 hrs by MTT assay; format: functional; conditions: A549, light or radiation study; method in brief: as §1
[8] = system: A549; test: Photocytotoxicity against human A549 cells assessed as growth inhibition at 2.5 J/cm'2 irradiation for 30 mins followed by drug treated for 72 hrs by MTT assay; format: functional; conditions: A549, light or radiation study; method in brief: as §1
[9] = system: LoVo; test: Photocytotoxicity against human LoVo cells assessed as growth inhibition at 3.75 J/cm'2 irradiation for 30 mins followed by drug treated for 72 hrs by MTT assay; format: functional; conditions: light or radiation study; method in brief: as §1
[10] = system: LoVo; test: Photocytotoxicity against human LoVo cells assessed as growth inhibition at 2.5 J/cm'2 irradiation for 30 mins followed by drug treated for 72 hrs by MTT assay; format: functional; conditions: light or radiation study; method in brief: as §1
[11] = system: A549; test: Photocytotoxicity against human A549 cells assessed as inhibition of colony formation at 2.5 J/cm'2 irradiation after 1 to 2 weeks using crystal violet staining by optical microscopy; format: functional, cell-based
Method in brief: (§2)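 A-549 cells (10 × 10³) plated in dishes. After 24 h, irradiated at 2.5 J/cm² with compound at varying concentrations. Medium replaced, then cultured 1–2 weeks with medium changes every 2–3 days. Stained with crystal violet; colonies of ≥50 cells counted visually. Expressed as % of untreated cells; mean ± SEM of three experiments.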

[12] = system: Jurkat; test: Photocytotoxicity against human Jurkat cells assessed as reduction of cell survival at 0.2 uM measured 72 hrs post 2.5 J/cm'2 irradiation by MTT assay in the presence of vitamin E, NaN3, DABCO, DMTU and MANN; format: functional, cell-based
Method in brief: (§3)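 Jurkat cells irradiated at 2.5 J/cm² with compound in HBSS together with a scavenger: vitamin E 60 µM, NaN₃ 10 mM, DABCO 1 mM, GSH 1 mM, DMTU 1 mM or mannitol 10 mM. Medium replaced after irradiation; viability by MTT 72 h later.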

[13] = Induction of singlet oxygen generation measured after UV-A irradiation by RNO bleaching assay; format: physicochemical
Method in brief: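 Compound (2.2 × 10⁻⁵ M), RNO (4 × 10⁻⁵ M) and imidazole (4 × 10⁻⁵ M) in phosphate buffer pH 7.3 irradiated with increasing UV-A doses. Absorbance read at 440 nm; reported as % RNO bleaching.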

[14] = Induction of superoxide anion generation measured after UV-A irradiation by NBT reduction assay; format: physicochemical
Method in brief: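 Compound (10⁻⁵ M) with nitroblue tetrazolium (1.6 × 10⁻⁴ M) in carbonate buffer pH 10 irradiated with increasing UV-A doses. Absorbance at 560 nm followed as the superoxide read-out.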

[15] = system: Jurkat; test: Induction of apoptosis in human Jurkat cells assessed as reduction in alive cells using Annexin-V and propidium iodide staining at 1 to 2 uM measured 24 hrs post 2.5 J/cm'2 irradiation by flow cytometry analysis; format: functional, cell-based
Method in brief: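 Jurkat cells irradiated (2.5 J/cm²) with compound at 1 or 2 µM. After 24 h, co-stained with Annexin V-FITC and PI and analysed by flow cytometry (excitation 488 nm; emission 525 and 585 nm). Mean of three independent experiments.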

[16] = system: Jurkat; test: Induction of apoptosis in human Jurkat cells assessed as increase in cleaved caspase 3 level at 1 uM measured 24 hrs post 2.5 J/cm'2 irradiation by Western blot analysis; format: functional, cell-based
Method in brief: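 Jurkat cells irradiated (2.5 J/cm²) with compound at 1 µM. At 24 h, cells washed in cold PBS and lysed on ice for 20 min. 20 µg protein run on 8–16% gradient gels and transferred to nitrocellulose. Probed with rabbit anti-caspase-3 and β-actin (1:1000, 2 h), then peroxidase anti-rabbit IgG; ECL detection.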

[17] = system: Jurkat; test: Induction of apoptosis in human Jurkat cells assessed as reduction in mitochondrial potential at 1 to 2 uM using JC-1 staining measured 24 hrs post 2.5 J/cm'2 irradiation by FACS assay; format: functional, cell-based
Method in brief: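 At 24 h after 2.5 J/cm² irradiation with compound at 1 or 2 µM, Jurkat cells were pelleted and resuspended in HBSS with 1 µM JC-1. After 10 min at 37 °C, fluorescence read at 530 and 590 nm by flow cytometry. Mean ± SEM, n=3.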

[18] = system: Jurkat; test: Induction of apoptosis in human Jurkat cells assessed as ROS production at 1 to 2 uM using HE and DCFDA staining measured 24 hrs post 2.5 J/cm'2 irradiation by FACS assay; format: functional, cell-based
[19] = system: Jurkat; test: Induction of apoptosis in human Jurkat cells assessed as lysosome death at 1 to 2 uM using acridine orange staining measured 24 hrs post 2.5 J/cm'2 irradiation by flow cytometry; format: functional, cell-based
[20] = system: Escherichia coli; test: Induction of DNA damage in Escherichia coli pBR322 DNA measured at 7.5 J/cm'2 UV-A irradiation by neutral agarose electrophoresis
Method in brief: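 pBR322 plasmid (100 ng) in 10 mM phosphate buffer pH 7.2 irradiated at 7.5 J/cm² UV-A with compound at a compound/DNA ratio of 3/1. Aliquots incubated at 37 °C with Fpg or Endo III. Run on 1% agarose in TAE at 70 V for 4 h; supercoiled, open circular and linear bands quantified.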

[21] = system: Jurkat; test: Induction of lipid peroxidation in human Jurkat cells at 2 uM measured 24 hrs post 2.5 J/cm'2 irradiation by TBA assay; format: functional, cell-based
Method in brief: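 TBA test for TBARS performed on supernatant medium and on cell lysates 24 h post-irradiation. Mean ± SEM of three experiments.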

[22] = system: MCF7; test: Ratio of angelicin GI50 to compound GI50 for human MCF7 cells assessed as growth inhibition at 3.75 J/cm'2 irradiation for 30 mins followed by drug treated for 72 hrs by MTT assay; format: functional
Method in brief: (§4)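 Cells were pre-incubated 30 min at 37 °C with drug in HBSS, irradiated, then drug replaced with medium. Ratio is angelicin GI50 divided by compound GI50.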

[23] = system: LoVo; test: Ratio of angelicin GI50 to compound GI50 for human LoVo cells assessed as growth inhibition at 3.75 J/cm'2 irradiation for 30 mins followed by drug treated for 72 hrs by MTT assay; format: functional; method in brief: as §4
[24] = system: Jurkat; test: Photocytotoxicity against human Jurkat cells assessed as reduction of cell survival at 0.5 uM measured 72 hrs post 2.5 J/cm'2 irradiation by MTT assay in the presence of vitamin E, NaN3, DABCO, DMTU and MANN; format: functional, cell-based; method in brief: as §3
[25] = system: Jurkat; test: Photocytotoxicity against human Jurkat cells assessed as cell survival at 0.5 uM measured 72 hrs post 2.5 J/cm'2 irradiation by MTT assay in presence of lipophilic scavengers; format: functional, cell-based; method in brief: as §3
[26] = system: Jurkat; test: Cytotoxicity against human Jurkat cells assessed as growth inhibition after 72 hrs by MTT assay; format: functional
[27] = system: HL-60; test: Cytotoxicity against human HL60 cells assessed as growth inhibition after 72 hrs by MTT assay; format: functional; conditions: HL-60, 72 h
[28] = system: A549; test: Cytotoxicity against human A549 cells assessed as growth inhibition after 72 hrs by MTT assay; format: functional; conditions: A549, 72 h
Method in brief: (§5)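 Cells (5 × 10³ per well) pre-incubated 24 h at 37 °C, 5% CO₂, then exposed in the dark to serial concentrations diluted from DMSO stock into complete medium for 72 h at 37 °C. Viability read by MTT; GI50 derived. LoVo in Ham's F-12, MCF-7 and A-549 in DMEM, all with 10% FBS and penicillin/streptomycin.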

[29] = system: MCF7; test: Cytotoxicity against human MCF7 cells assessed as growth inhibition after 72 hrs by MTT assay; format: functional; conditions: MCF7, 72 h; method in brief: as §5
[30] = system: LoVo; test: Cytotoxicity against human LoVo cells assessed as growth inhibition after 72 hrs by MTT assay; format: functional; method in brief: as §5
[31] = system: A549; test: Photocytotoxicity against human A549 cells assessed as inhibition of colony formation at 0.0625 to 0.5 uM measured 24 hrs post 2.5 J/cm'2 irradiation after 1 to 2 weeks by optical microscopy; format: functional, cell-based; method in brief: as §2

Row | Structure (SMILES) | GI50 [1] | GI50 [2] | GI50 [3] | GI50 [4] | GI50 [5] | GI50 [6] | GI50 [7] | GI50 [8] | GI50 [9] | GI50 [10] | Activity [11] | Activity [15] | Activity [16] | Activity [17] | Activity [18] | Activity [19] | Activity [20] | Activity [21] | GI50 [26] | GI50 [27] | other results
1 | Cn1c(=O)c(S(=O)(=O)c2ccccc2)cc2ccc3c(cnn3-c3ccc(Cl)cc3)c21 | 100 nM | 200 nM | 310 nM | 390 nM | 170 nM | 330 nM | 80 nM | 260 nM | 40 nM | 160 nM | Dose-dependent effect | Active | Active | Active | Active | Active | inactive | Active | – | – | Activity [12]: inactive; Activity [13]: Active; Activity [14]: Active; Ratio IC50 [22]: 8; Ratio IC50 [23]: 27
2 | COc1ccc(-n2ncc3c2CCc2cc(S(=O)(=O)c4ccccc4)c(OC)nc2-3)cc1 | 640 nM | 1150 nM | 720 nM | 5290 nM | 1180 nM | 2530 nM | 1520 nM | 4020 nM | 530 nM | 3560 nM | Dose-dependent effect | Active | inactive | Active | inactive | inactive | inactive | Active | 12.5 µM | > 20 µM | Activity [24]: inactive; Activity [25]: inactive; GI50 [28]: > 20 µM; GI50 [29]: > 20 µM; GI50 [30]: > 20 µM
3 | COc1ccc(-n2ncc3c2ccc2cc(S(=O)(=O)c4ccccc4)c(=O)n(C)c23)cc1 | 250 nM | 580 nM | 440 nM | 610 nM | 140 nM | 290 nM | 80 nM | 270 nM | 90 nM | 190 nM | Dose-dependent effect | Active | Active | Active | Active | Active | inactive | Active | > 20 µM | > 20 µM | Activity [13]: Active; Activity [14]: Active; Activity [31]: Dose-dependent effect; Ratio IC50 [22]: 10; Ratio IC50 [23]: 12; GI50 [28]: > 20 µM; GI50 [29]: 9.6 µM; GI50 [30]: > 20 µM
4 | COc1nc2c(cc1S(=O)(=O)c1ccccc1)CCc1c-2cnn1-c1ccc(Cl)cc1 | 430 nM | 720 nM | 480 nM | 4030 nM | 1690 nM | 7090 nM | 1490 nM | 5280 nM | 730 nM | 5530 nM | Dose-dependent effect | Active | inactive | Active | inactive | inactive | inactive | Active | 11.3 µM | > 20 µM | Activity [25]: inactive; GI50 [28]: > 20 µM; GI50 [29]: > 20 µM; GI50 [30]: > 20 µM
